# Source: PubChem BioAssay AID651830 (Vanderbilt Specialized Chemistry Center, 2012)
# The source made the active and inactive calls.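 Rule for the calls: active = inhibition above 50% in the panel binding assay; inactive = inhibition of 50% or less.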
# Test: radioligand displacement at receptors, transporters, channels – biochemical, Eurofins PanLabs, radioligand binding, selectivity assay for mGlu3 NAM project, profiling panel (AID 651830)
# Details: at 10 µM, stronger effect = higher value
# In short: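 Probe or stimulus: target-selective radioligand; Benchmarks: reference standards in each assay; Evaluation: % inhibition of radioligand binding; Measured by: radioligand binding displacement.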
smiles,measurement,setting,value
COc1ccc(C#Cc2ccc(C(=O)N3CCC[C@@H](O)C3)c(F)c2)cc1,inhibition,,74% (active)
same,inhibition,measured here: 5-HT1A binding,71%
same,inhibition,measured here: 5-HT2B binding,-12%
same,inhibition,measured here: N-type calcium channel binding,22%
same,inhibition,measured here: P2X binding,31%
same,inhibition,measured here: adenosine A3 binding,45%
same,inhibition,measured here: alpha1D adrenergic binding,20%
same,inhibition,measured here: dopamine D3 binding,24%
same,inhibition,measured here: hERG binding,28%
same,inhibition,measured here: kainate receptor binding,19%
same,inhibition,measured here: norepinephrine transporter binding,25%
same,inhibition,measured here: serotonin transporter binding,-1%
same,inhibition,measured here: sigma1 binding,33%
